# RBBP9 inhibitor: human RBBP9 inhibitors, primary screen, biochemical, fluorescence polarization, FP-Rh probe, HTS | inhibition, % at 7.94 µM | Serine hydrolase RBBP9 (Homo sapiens), O75884 | 220,000 tested, 0.2% active | recombinant RBBP9;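 active = inhibition above the campaign mean of all tested compounds plus 3 SD, cut at about 14% in these data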;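 also: plate controls were DMSO wells with RBBP9 for no effect and wells lacking RBBP9 protein for full effect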
# Target sequence (O75884 whole entry, looked up): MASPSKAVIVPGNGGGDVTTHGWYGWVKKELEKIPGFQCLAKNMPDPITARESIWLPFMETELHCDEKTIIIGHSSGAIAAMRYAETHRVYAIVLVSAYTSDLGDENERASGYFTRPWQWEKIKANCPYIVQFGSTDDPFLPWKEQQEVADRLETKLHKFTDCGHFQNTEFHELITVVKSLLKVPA
#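 Test system: recombinant human RBBP9. Quantity: 2.5 µM RBBP9 dispensing solution, before mixing. Detection: FP readout at 525/598 nm. Reagent: Serine-hydrolase probe FP-Rh, 375 nM pre-mixing. Measure: % inhibition. Control set: DMSO-treated enzyme wells and wells lacking RBBP9. Buffer or medium: Tris-NaCl-Pluronic buffer, pH 8.0. Times: preincubation 30 min plus labeling 45 min at 25 °C.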
# SIAE primary: human SIAE inhibitors, primary screen, biochemical, fluorescence polarization, FP-Rh probe, 1536-well HTS | Sialate O-acetylesterase (Homo sapiens), Q9HAT2 | SIAE FP-Rh probe binding | inhibition, % at 9.66 µM | 370,000 tested, 0.69% active | AID 1053197, 2014;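 active = inhibition above a cutoff: mean of compounds within the control limits plus 3 SD of those, cut at about 17% in these data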;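 also: 0% = plate median of compound wells and 100% = probe without SIAE protein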
# HTRA1 inhibitor: HTRA1 serine protease inhibitors, primary screen, biochemical, fluorescence polarization, HTS | inhibition, % at 5.96 µM | Q92743 | recombinant HTRA1, FP-rhodamine activity-based probe | 340,000 tested, 0.5% active; in the data active = inhibition above about 36%;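 also: 0% = enzyme with DMSO and 100% = wells lacking enzyme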
# mABHD4 FP: ABHD4 inhibitors, primary screen, biochemical, fluorescence polarization, mouse. inhibition, % at 8.92 µM. (Lyso)-N-acylphosphatidylethanolamine lipase (Mus musculus), Q8VD66. purified mABHD4, FP-Rh probe fluorescence polarization. AID 720543, 2013. 370,000 tested, 0.54% active;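 active = inhibition exceeding the mean over every tested compound plus 3 SD, cut at about 30% in these data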;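 also: 0% = plate median of compound wells and 100% = S159A mutant with DMSO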
# Target sequence (Q8VD66 whole entry, looked up): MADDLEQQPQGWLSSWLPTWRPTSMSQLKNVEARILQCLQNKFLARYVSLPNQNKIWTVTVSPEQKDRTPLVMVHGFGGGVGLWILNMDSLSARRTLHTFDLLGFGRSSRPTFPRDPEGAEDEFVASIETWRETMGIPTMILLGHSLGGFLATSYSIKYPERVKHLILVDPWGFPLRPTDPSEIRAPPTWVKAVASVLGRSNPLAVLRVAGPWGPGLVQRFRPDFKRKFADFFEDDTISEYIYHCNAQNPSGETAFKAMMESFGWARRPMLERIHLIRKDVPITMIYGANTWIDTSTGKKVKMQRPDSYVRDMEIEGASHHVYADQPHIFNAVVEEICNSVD
#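 Test system: mouse ABHD4 enzyme, wild type. Reagent: FP-Rh fluorescent activity-based probe, added after compound pre-incubation. Timing: pre-incubation 45 min, probe exposure 60 min, at 25 °C. Technique: FP readout, ex 525 nm / em 598 nm. Benchmarks: high control S159A mutant with DMSO, low control median of compound wells.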
# SIAE confirm: human SIAE inhibitors, retest, confirmation, biochemical, fluorescence polarization, FP-Rh probe, triplicate; inhibition, % at 9.66 µM; AID 1117263, 2014; shares compounds with SIAE primary; 2,300 tested, 13% active; SIAE FP-Rh activity-based probe;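 active = mean inhibition of the replicates above the hit cutoff set in the primary screen, cut at about 17% in these data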;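 also: 0% = SIAE with DMSO and probe and 100% = probe without SIAE; inhibitors lower polarization as more probe stays unbound to SIAE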
# * hit, by the source's call; · = not tested or not shown. Only some compounds are listed: those with a hit (about 1.4% of all), similar ones and a draw of the others.
SMILES,RBBP9 inhibitor,SIAE primary,HTRA1 inhibitor,mABHD4 FP,SIAE confirm
Nc1ccc(C(=O)O)cc1S(=O)(=O)O,-5,25*,2,2,-3
Cc1cc(N2CCNC[C@@H]2C)ccc1N1CCS(=O)(=O)CC1,·,4,·,0,·
O=S(N1CCc2ccccc21)C12CC3CC(CC(C3)C1)C2 (configuration not stated),-4,23*,-3,5,-2
O=[N+]([O-])c1ccccc1S(=O)(=O)N(CC1CO1)c1ccccc1 (configuration not stated),·,4,2,-1,·
Cc1c(C)n(CCc2ccccc2)c2ncnc(NCCCO)c12,·,18*,-10,-4,5
O=C(NC1=N[C@@]2(C=C3CCCCC3n3c(=O)n(-c4ccccc4)c(=O)n32)[C@H](Cc2ccccc2)N1Cc1ccccc1)c1ccccc1 (some centres not stated),·,9,·,20,·
Cc1cc(-c2csc(N)n2)c(C)n1-c1ccc(Cl)c(Cl)c1,-4,-6,31,14,·
O=C1[C@@H]2Cc3c([nH]c4ccccc34)CN2C(=O)CN1CCCO,·,18*,-6,0,4
Cc1ccc(-c2nc(Nc3ccc(N4CCOCC4)cc3)c3ccccc3n2)cc1,11,21*,·,2,14
CC(=O)Nc1ccc(N2C(C(C)=O)=NN(c3ccc(Cl)cc3)C2c2sccc2C)cc1 (configuration not stated),-9,21*,-6,-8,5
COc1ccc(C(=O)NCC2CCN(C(=O)C(=O)c3cc4ccccc4o3)CC2)cc1,·,0,·,-1,·
C=C[C@]1(C)C=C2CC[C@H]3[C@@](C)(CCC[C@@]3(C)C(=O)O)[C@@H]2CC1,·,·,-16,·,·
COc1ccc(N=Nc2cc(OC)c(N)cc2OC)cc1,·,8,18,5,·
CCCOn1nnnc1-c1ccccc1,-1,18*,2,8,3
CCn1c(SCC(=O)Nc2ccc(OC)c(OC)c2)nc2c(c1=O)SCC2,·,19*,4,6,-1
O=C(O)c1cc(NC(=O)c2ccc([N+](=O)[O-])cc2)cc(NC(=O)c2ccc([N+](=O)[O-])cc2)c1,·,2,-2,16,·
CCCCNc1c(-c2ccc(OC)c(SC(C)CC)c2)nc2ccc(Cl)cn12 (configuration not stated),·,-3,1,8,·
Fc1ccc(-c2csc(NC(=S)Nc3ccccc3)n2)cc1,·,17*,-14,-1,0
COc1cc(NC(=S)NCCc2c[nH]c3ccccc23)c(OC)cc1Cl,-7,20*,-13,1,7
Cc1ccc(-c2cc(C#N)c3n(c2=O)CCC3)cc1,·,2,·,-2,·
COCCNC(=O)CSc1nnc(NC(=O)C2CC(=O)N(c3ccccc3OC)C2)s1 (configuration not stated),·,-6,-2,10,·
N#C/C(=C\c1cc(Cl)c(OCc2ccc(Cl)cc2)c(Cl)c1)C(N)=O,-4,·,·,·,·
CC(C)C[C@H]1CN([C@@H](CC(C)C)CN2CCC[C@H]2CN2C(=O)C(=O)NC[C@@H]2Cc2ccc(O)cc2)C(=O)C(=O)N1CCc1ccccc1,·,20*,·,8,10
COc1ccc(CNC(=O)c2cc3c(=O)n4ccccc4nc3n(Cc3ccco3)c2=N)cc1,-6,·,·,·,·
CCOC(=O)COc1cc(N2C(=O)CSCC2=O)c(Cl)cc1Cl,1,71*,-3,-13,3
SMILES,RBBP9 inhibitor,SIAE primary,HTRA1 inhibitor,mABHD4 FP,SIAE confirm
COC(=O)C1=C(O)/C(=C\c2ccc(CNC(=O)C(=O)Nc3ccc(C)c(C)c3)o2)N=C1C,-8,12,29,28,·
COc1ccc(/C=N\NC(=O)C2COc3ccccc3O2)cc1O (configuration not stated),-4,7,6,12,·
Cc1ccc(-c2nc(Nc3ccc(O)cc3)c3ccccc3n2)cc1,·,17*,10,6,-22
CCOC(=O)c1nc2sc3c(c2c(=O)[nH]1)CCCC3,-7,0,7,-6,·
Cc1cc(N2CCNC[C@@H]2C)ccc1N1CCN(Cc2ccccc2)[C@H](C)C1,·,8,·,6,·
Nc1ncnc2c1ncn2[C@@H]1O[C@H](C(=O)NCCc2ccc(F)cc2)[C@@H](O)[C@H]1O,·,23*,·,-1,22*
COC(=O)[C@]12C[C@H](CC(=O)NCCc3ccccc3OC)C(=O)N(Cc3ccc(Cl)cc3Cl)C1=C[C@H](COCc1ccccc1)O[C@@H]2C,·,-2,·,-7,·
Cc1ccc(NC(=S)c2ccc(N(C)C)cc2)cc1,-5,17*,5,4,0
C/C(=C\C(=O)c1ccccc1)Nc1ccc(Br)c(Cl)c1,·,18*,5,4,2
Cc1nn(Cc2ccccc2)c2c1C(c1ccncc1)C(C#N)=C(N)O2 (configuration not stated),·,8,9,0,·
O=C(C1CCN(c2cncnc2)CC1)N1CCCC1,·,1,·,2,·
CCOc1ccc(-n2c(SC/C=C/c3ccccc3)nnc2-c2cccs2)cc1,·,6,·,-17,·
COc1cccc2c(SCC(=O)N/N=C/c3ccc(O)c(O)c3)cc(C)nc12,-10,5,·,29,·
O=C(CCNC(=O)c1ccco1)Nc1ccc(OC(F)F)c(Cl)c1,·,41*,-8,-4,0
CCN(CC)CCCC(C)Nc1c2ccc(Cl)cc2nc2ccc(OC)cc12 (configuration not stated),-1,·,·,·,·
CN(CCCCCCCCC(=O)/C=N/O)Cc1ccccc1,10,22*,5,4,9
O=c1c(-c2ccco2)nc2ccccc2n1C(c1ccccc1)c1nc2ccccc2[nH]1 (configuration not stated),·,-7,·,-2,·
Nc1ccc(N2CCOCC2)c(S(=O)(=O)Nc2ccccc2Cl)c1,·,39*,10,19,2
CS(=O)(=O)N1CCC(c2noc(-c3ccc(C(F)(F)F)cc3)n2)CC1,-3,28*,-4,-2,-1
CCOc1cc(/C=N/NC(=O)c2ccc(=O)n(C)c2)ccc1O,4,-2,0,5,·
Cc1ccccc1C(=O)Nc1nncs1,-9,1,-2,3,·
CC(=O)NC(c1ccc(C(C)C)cc1)c1c(O)ccc2ccccc12 (configuration not stated),·,-6,·,-25,·
COc1ccc(CCNC(=O)CNCC(c2ccccc2)N(C)C)cc1OC (configuration not stated),·,19*,10,14,1
